Measured values published in paper PMC10401072 (Cancer discovery, 2023).

Columns and labels:
[1] = test system: KRAS G12D mutant low-grade serous ovarian cancer; assay: Phase 1 trial tumor response; format: in vivo, human; settings: after 6 weeks of monotherapy
How it was run: (§1)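 Tumor response was assessed by CT imaging every 6 weeks per RECIST v1.1 during oral monotherapy (powder in capsule) on the phase I trial.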

Phase 1 trial safety = format: in vivo, human; settings: single patient, monotherapy followed by combination, first dose level
How it was run: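 Lead-in monotherapy ran 2 cycles/6 weeks. Matched targeted therapy was then added at labeled doses upon radiographic progression, if no ongoing grade ≥3 toxicity or DLT. The SHP2 inhibitor restarted one dose level below the highest safe monotherapy dose. Intrapatient escalation was allowed after 1 cycle. Adverse events were graded by CTCAE v5.0, and dose changes followed a prescribed algorithm.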

[2] = Patient pharmacokinetic assessment; format: in vivo, human
How it was run: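 Compound was given as powder in capsule. Plasma was sampled before treatment and at set intervals after dosing on cycle 1 days 1 and 18 at the starting monotherapy dose. Drug level was measured by a validated LC-MS/MS assay.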

[3] = test system: pERK in MIA PaCa-2 tumors; assay: Animal PK/PD study: pERK in tumors; format: in vivo, mouse; settings: single oral dose 30 mg/kg
How it was run: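 Female Foxn1nu mice bearing subcutaneous right-flank xenografts (5 × 10^6 cells) grown to about 500 mm3 and randomized by size into groups of three. Each received one 30 mg/kg oral gavage dose in 20% hydroxypropyl-β-cyclodextrin/50 mmol/L citric acid, pH 4. Tumors were taken at 1, 8, 24 and 48 h and lysed in NP-40 buffer. pERK was immunoblotted in 250 μg lysate, normalized to GAPDH and vehicle controls, as POC.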

[4] = test system: GOPC-ROS1 fusion-positive pancreatic adenocarcinoma; assay: Phase 1 trial tumor response; format: in vivo, human
[5] = test system: EML4-ALK fusion-positive NSCLC; format: in vivo, human; settings: after 6 weeks monotherapy, 20 mg BIW
[6] = test system: pERK in ex vivo CSF1-stimulated peripheral blood monocytes; assay: Patient pharmacodynamic assessment; set-up: species or system human; settings: ALK NSCLC patient; 20 mg; 4 hours after dosing on C1D1
How it was run: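 Patient whole blood was shipped refrigerated the same day and processed within a 24 h stability window. Ex vivo stimulation used 9 ng/mL recombinant human M-CSF for 12 min at room temperature, with unstimulated control. Staining with CD45, CD14, ERK1/2 and pERK1/2 (T202/Y204) antibodies ran 30 min in the dark. Flow cytometry excluded doublets and gated CD45+CD14+ monocytes. pERK1/2 MFI was normalized to the unstimulated sample.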

[7] = test system: metastatic BRAF V600E colorectal cancer; assay: Phase 1 trial tumor response; format: in vivo, human; settings: after 6 weeks monotherapy; new lesions
How it was run: as §1

[8] = cited from earlier work

Nc1nccc(Sc2cnc(N3CCC4(CC3)Cc3ccccc3[C@H]4N)nn2)c1Cl [PF-07284892]
tumor growth in two target lesions [1]: +6% | dose-limiting toxicities (DLTs) (Phase 1 trial safety): no DLTs | plasma level of PF-07284892 ([2]; ALK NSCLC patient, 20 mg orally BIW, 4 hours after C1D1 dose): 41 ng/mL | plasma level of PF-07284892 ([2]; ALK NSCLC patient, 20 mg orally BIW, pre-dose C1D18, 3 days after prior dose): 29 ng/mL | plasma level of PF-07284892 ([2]; BRAF V600E CRC patient, 20 mg BIW, C1D1): 56 ng/mL | plasma level of PF-07284892 ([2]; BRAF V600E CRC patient, 20 mg BIW, C1D18): 35 ng/mL | suppression of pERK in tumors [3]: significant suppression | change in two target lesion liver metastases ([4]; after 6 weeks of monotherapy): +26% | change in target lesions on CT [5]: +50% | response (RECIST 1.1) [5]: progressive disease | decrease in pERK levels in peripheral blood monocytes [6]: 80% | change in target lesions [7]: +43%

Cc1nc(N2CCC3(CC2)CO[C@@H](C)[C@H]3N)c(CO)nc1Sc1ccnc(N)c1Cl [RMC-4630]
monotherapy activity in FIH trials [8]: limited monotherapy activity

C[C@@H]1OCC2(CCN(c3cnc(Sc4ccnc(N)c4Cl)c(N)n3)CC2)[C@@H]1N [TNO155]
monotherapy activity in FIH trials [8]: limited monotherapy activity

C[C@H]1CNC(=O)c2cnn3ccc(nc23)N[C@H](C)c2cc(F)ccc2O1 [repotrectinib, reference compound]
time to progression on previous therapy ([4]; pre-study therapy, patient history): ~ 10 months
